From ChEMBL document CHEMBL1134485, “Diguanidino and "reversed" diamidino 2,5-diarylfurans as antimicrobial agents” (2001)
In brackets after ≈: the same amount, converted by molar mass.

Assays:
[1] = system: Nucleic Acid
[2] = system: Aspergillus fumigatus; experiment: Antimicrobial activity against Aspergillus fumigatus (MIC); type: functional
[3] = system: Candida albicans; experiment: In vitro minimum inhibitory concentration against Candida albicans.; type: functional
[4] = system: Aspergillus fumigatus; experiment: In vitro minimum fungicidal concentration required to inhibit Aspergillus fumigatus(MFC); type: functional
Summary of the method: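 Mould MFC: 100 µL aliquots from macrodilution tubes (RPMI 1640/MOPS pH 7.0, 0.5 × 10³ to 2.5 × 10³ CFU/mL conidial inoculum, 30 °C, 48-72 h, drug 100 to 0.09 µg/mL) showing complete growth inhibition plated on Sabouraud agar; MFC taken as lowest drug concentration giving three or fewer colonies.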

[5] = system: Nucleic Acid; remark: listed apart in the source
[6] = system: Mycobacterium tuberculosis; experiment: In vitro minimum inhibitory concentration required to inhibit Mycobacterium tuberculosis; type: functional
Summary of the method: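 M. tuberculosis H37Rv grown in BACTEC 12B medium; fluorometric broth microdilution (Microplate Alamar Blue Assay). […] MIC = lowest concentration reducing relative fluorescence units by ≥90% relative to control culture. Testing done by TAACF.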

[7] = system: Candida albicans; experiment: In vitro minimum fungicidal concentration against Candida albicans.; type: functional
Summary of the method: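 Yeast MFC: after broth macrodilution (RPMI 1640/MOPS pH 7.0, 0.5 × 10³ to 2.5 × 10³ CFU/mL, 35 °C, 48 h or 72 h for C. neoformans, drug 100 to 0.09 µg/mL), 100 µL from tubes with complete inhibition plated on Sabouraud agar; lowest concentration yielding three or fewer colonies recorded.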

[8] = system: Nucleic Acid; experiment: DNA binding affinity to poly dA.dT; type: nucleic-acid assay

Compound | ΔTm [1] | MIC [2] [µg/mL] | MIC [3] [µg/mL] | MFC [4] [µg/mL] | ΔTm [5] | MIC [6] [µg/mL] | MFC [7] [µg/mL] | ΔTm [8]
N=C(Nc1ccc(-c2ccc(-c3ccc(NC(=N)C4CCCCC4)cc3)o2)cc1)C1CCCCC1 | 12.8 | 100 (≈ 213 µM) | > 100 | > 100 | 26.7 | ≤ 6.25 |  | 
Cc1cc(NC(=N)c2ccc3ccccc3n2)ccc1-c1ccc(-c2ccc(NC(=N)c3ccc4ccccc4n3)cc2C)o1 | 1.1 | 100 (≈ 170 µM) | 100 (≈ 170 µM) |  |  |  | 100 (≈ 170 µM) | 7.5
CO[C@H]1/C=C/O[C@@]2(C)Oc3c(C)c(O)c4c(O)c(c(/C=N/N5CCN(C)CC5)c(O)c4c3C2=O)NC(=O)/C(C)=C\C=C\[C@H](C)[C@H](O)[C@@H](C)[C@@H](O)[C@@H](C)[C@H](OC(C)=O)[C@@H]1C [RIFAMPIN] |  |  |  |  |  | 0.062 (≈ 0.0753 µM) |  | 
Cc1cc(NC(=N)c2ccccn2)cc(C)c1-c1ccc(-c2c(C)cc(NC(=N)c3ccccn3)cc2C)o1 | 1.2 | 10 (≈ 19.4 µM) | 10 (≈ 19.4 µM) | > 100 | 5.7 |  | > 100 | 
CC(=N)Nc1ccc(-c2ccc(-c3ccc(NC(C)=N)cc3)o2)cc1 | 6 | 100 (≈ 301 µM) | > 100 | > 100 | 15.9 |  |  | 
COc1cc(NC(=N)c2ccccn2)ccc1-c1ccc(-c2ccc(NC(=N)c3ccccn3)cc2OC)o1 | 7.8 | ≤ 1 | ≤ 1 | ≤ 1 | 19 | ≤ 1 | ≤ 1 | 
Cc1cc(NC(=N)N)ccc1-c1ccc(-c2ccc(NC(=N)N)cc2C)o1.Cl.Cl | 6.9 | 33.4 | 1.04 | 33.4 | 17.8 | ≤ 1 | 2.08 | 
Cl.Cl.N=C(N)Nc1ccc(-c2ccc(-c3ccc(NC(=N)N)cc3Cl)o2)c(Cl)c1 | 4.7 | 100 | 10 | 100 | 26.1 | 4 | 100 | 
N=C(Nc1ccc(-c2ccc(-c3ccc(NC(=N)c4ccccn4)cc3Cl)o2)c(Cl)c1)c1ccccn1 | 0 | > 100 | 100 (≈ 190 µM) |  | 5.2 | 8 (≈ 15.2 µM) | > 100 | 
Cc1cc(NC(=N)c2ccccc2)ccc1-c1ccc(-c2ccc(NC(=N)c3ccccc3)cc2C)o1 | 7.8 |  | 3.12 (≈ 6.44 µM) |  | 24.9 | 3.13 (≈ 6.46 µM) | 6.25 (≈ 12.9 µM) | 
